ChEMBL document CHEMBL4385637, “2-Aryladenine derivatives as a potent scaffold for A1, A3 and dual A1/A3 adenosine receptor antagonists: Synthesis and structure-activity relationships” (Bioorg Med Chem, 2019)

How the values were obtained:
[1] = molecular target: T1, Adenosine receptor A1 (Homo sapiens) (UniProt P30542); experiment: Displacement of [3H]DPCPX from human A1 receptor expressed in CHO-A1 cells at 10 uM incubated for 60 mins by scintillation counting method based radioligand competitive binding assay; type: cell-based
T1 sequence (whole entry): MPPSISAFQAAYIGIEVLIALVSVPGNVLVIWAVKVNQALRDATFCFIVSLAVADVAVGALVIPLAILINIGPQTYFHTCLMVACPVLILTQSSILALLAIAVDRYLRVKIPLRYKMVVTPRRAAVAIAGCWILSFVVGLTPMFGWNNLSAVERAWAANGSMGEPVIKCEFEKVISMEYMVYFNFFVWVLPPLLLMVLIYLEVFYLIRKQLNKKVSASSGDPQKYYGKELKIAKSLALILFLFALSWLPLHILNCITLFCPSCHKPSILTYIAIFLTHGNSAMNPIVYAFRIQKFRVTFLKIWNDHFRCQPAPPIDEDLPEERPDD
Method in brief: (§1)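 CHO-A1 membranes, 15 μg protein, in 20 mM Hepes, 100 mM NaCl, 10 mM MgCl2, 2 UI/ml adenosine deaminase, pH 7.4. Radioligand 2 nM [3H]DPCPX; nonspecific binding with 10 μM (R)-PIA. Incubated 25 °C for 60 min, filtered, counted, in duplicate. Screen at 10 μM; compounds >80% inhibition tested at 6 concentrations (10 nM–100 μM), Ki by Cheng-Prusoff.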

[2] = molecular target: T2, Adenosine receptor A3 (Homo sapiens, UniProt P0DMS8); experiment: Displacement of [3H]NECA from human A3 receptor expressed in HeLa-A3 cells incubated for 180 mins by scintillation counting method based radioligand competitive binding assay; type: cell-based
T2 sequence (P0DMS8 whole entry): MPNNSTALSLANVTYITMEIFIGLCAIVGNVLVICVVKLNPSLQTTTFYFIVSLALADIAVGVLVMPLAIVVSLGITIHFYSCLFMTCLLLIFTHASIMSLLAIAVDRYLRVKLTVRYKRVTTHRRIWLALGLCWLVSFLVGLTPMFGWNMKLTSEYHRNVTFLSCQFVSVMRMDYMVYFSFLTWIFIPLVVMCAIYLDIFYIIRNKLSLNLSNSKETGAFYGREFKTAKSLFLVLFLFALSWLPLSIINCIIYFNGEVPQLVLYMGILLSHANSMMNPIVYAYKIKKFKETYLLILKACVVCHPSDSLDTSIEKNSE
Method in brief: (§2)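 Membranes of HeLa-A3 cells (90 μg protein) in 50 mM Tris-HCl, 1 mM EDTA, 5 mM MgCl2, 2 UI/mL adenosine deaminase, pH 7.4, with 30 nM [3H]NECA. Nonspecific: 100 μM (R)-PIA. 180 min at 25 °C, GF/B filtration, triplicates, scintillation counting. 10 μM single-point inhibition; >80% actives run at 6 concentrations (10 nM–100 μM), pKi via Cheng-Prusoff.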

[3] = molecular target: T3, Adenosine receptor A3 (Homo sapiens) (UniProt P0DMS8); experiment: Displacement of [3H]NECA from human A3 receptor expressed in HeLa-A3 cells at 10 uM incubated for 180 mins by scintillation counting method based radioligand competitive binding assay; type: cell-based; method in brief: as §2
T3 sequence (whole entry): T2 sequence (P0DMS8 whole entry)

[4] = molecular target: T4, Adenosine receptor A1 (Homo sapiens, UniProt P30542); experiment: Displacement of [3H]DPCPX from human A1 receptor expressed in CHO-A1 cells incubated for 60 mins by scintillation counting method based radioligand competitive binding assay; type: cell-based; method in brief: as §1
T4 sequence (P30542 whole entry): T1 sequence (whole entry)

[5] = molecular target: T5, Adenosine receptor A2b (Homo sapiens) (UniProt P29275); experiment: Displacement of [3H]DPCPX from human A2B receptor expressed in HEK-293-A2B cells at 10 uM incubated for 30 mins by scintillation counting method based radioligand competitive binding assay; type: cell-based
T5 sequence (whole entry): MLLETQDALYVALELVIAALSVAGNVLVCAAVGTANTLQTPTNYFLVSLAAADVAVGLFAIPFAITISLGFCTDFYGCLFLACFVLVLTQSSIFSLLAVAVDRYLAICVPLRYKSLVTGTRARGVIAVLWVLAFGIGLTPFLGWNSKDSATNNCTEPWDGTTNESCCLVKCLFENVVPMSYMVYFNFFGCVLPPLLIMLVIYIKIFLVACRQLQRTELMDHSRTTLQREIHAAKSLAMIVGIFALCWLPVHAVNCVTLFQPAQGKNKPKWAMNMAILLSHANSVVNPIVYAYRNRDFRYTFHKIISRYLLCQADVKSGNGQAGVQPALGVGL
Method in brief: (§3)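 HEK-293-A2B membranes, 18 μg protein, in 50 mM Tris-HCl, 1 mM EDTA, 10 mM MgCl2, 0.1 mM benzamidine, 10 µg/mL bacitracin, 2 UI/mL adenosine deaminase, pH 6.5. Tracer 35 nM [3H]DPCPX; 400 μM NECA defines nonspecific binding. 25 °C for 30 min, GF/C filtration, duplicates. Single-point 10 μM screen, then 6-point curves (10 nM–100 μM), Cheng-Prusoff Ki.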

[6] = molecular target: T6, Adenosine receptor A2a (Homo sapiens, UniProt P29274); experiment: Displacement of [3H]ZM241385 from human A2A receptor expressed in HeLa-A2A cells at 10 uM incubated for 30 mins by scintillation counting method based radioligand competitive binding assay; type: cell-based
Method in brief: (§4)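 Uses HeLa-A2A membranes, 10 µg protein, buffer 50 mM Tris-HCl, 1 mM EDTA, 10 mM MgCl2, 2 UI/mL adenosine deaminase, pH 7.4. 3 nM [3H]ZM241385; nonspecific with 50 µM NECA. 30 min at 25 °C, GF/C filtration, duplicate wells. Screened at 10 μM; if >80% inhibition, 6 concentrations 10 nM–100 μM, Ki by Cheng-Prusoff.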

[7] = molecular target: T3, Adenosine receptor A3 (Homo sapiens); experiment: Antagonist activity at human A3 receptor in CHO-A3 cells assessed as reduction in NECA-induced inhibition of forskolin-stimulated cAMP accumulation preincubated for 15 mins followed by NECA addition and further incubated for 15 mins by ELISA; type: functional, cell-based
Method in brief: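 CHO cells expressing human A3, washed in DMEM F-12 with 25 mM HEPES pH 7.4 and 30 μM rolipram. Compound preincubated 15 min, then NECA (0.1 nM–1 mM) and 10 μM forskolin added for 15 min. cAMP quantified by enzyme immunoassay. Antagonist curves run against 0.1 μM NECA, duplicates. pKB calculated from IC50, agonist level, A50 and Hill slope.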

[8] = molecular target: T6, Adenosine receptor A2a; experiment: Displacement of [3H]ZM241385 from human A2A receptor expressed in HeLa-A2A cells incubated for 30 mins by scintillation counting method based radioligand competitive binding assay; type: cell-based; method in brief: as §4
[9] = molecular target: T7, Adenosine receptor A2b (Homo sapiens, UniProt P29275); experiment: Displacement of [3H]DPCPX from human A2B receptor expressed in HEK-293-A2B cells incubated for 30 mins by scintillation counting method based radioligand competitive binding assay; type: cell-based; method in brief: as §3
T7 sequence (P29275 whole entry): T5 sequence (whole entry)

[10] = molecular target: T1, Adenosine receptor A1 (Homo sapiens); experiment: Antagonist activity at human A1 receptor in CHO-A1 cells assessed as reduction in NECA-induced inhibition of forskolin-stimulated cAMP accumulation preincubated for 15 mins followed by NECA addition and further incubated for 15 mins by ELISA; type: functional, cell-based
Method in brief: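 CHO-A1 cells stably expressing receptor, grown with dialyzed FBS, washed in F-12 medium with 25 mM HEPES pH 7.4 and 20 μM rolipram. Test compound preincubated 15 min, then NECA (0.1 nM–1 mM) plus 3 μM forskolin added for 15 min. cAMP measured by enzyme immunoassay with TMB readout. pKB derived from antagonist curve against NECA effect.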

T6 sequence (P29274 whole entry): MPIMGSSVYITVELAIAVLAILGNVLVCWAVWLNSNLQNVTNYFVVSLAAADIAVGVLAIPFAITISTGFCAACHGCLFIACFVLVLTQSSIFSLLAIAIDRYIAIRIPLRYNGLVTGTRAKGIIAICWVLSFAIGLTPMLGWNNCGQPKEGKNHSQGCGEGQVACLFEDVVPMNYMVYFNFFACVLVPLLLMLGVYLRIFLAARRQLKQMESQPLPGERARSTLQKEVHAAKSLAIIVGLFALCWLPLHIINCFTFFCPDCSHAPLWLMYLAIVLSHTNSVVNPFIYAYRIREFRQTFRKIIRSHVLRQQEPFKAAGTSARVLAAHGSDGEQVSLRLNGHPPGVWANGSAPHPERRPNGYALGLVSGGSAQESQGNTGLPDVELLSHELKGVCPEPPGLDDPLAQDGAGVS

| SMILES | inhibition [1] | Ki [2] | inhibition [3] | Ki [4] | inhibition [5] | inhibition [6] | pKb [7] | Ki [8] | Ki [9] | pKb [10] |
| --- | --- | --- | --- | --- | --- | --- | --- | --- | --- | --- |
| CN1CCN(c2nc(-c3cc(Cl)ccc3Cl)nc3[nH]cnc23)CC1 | > 80% | 251 nM | > 80% | 2510 nM | 13% | 9.1% |  |  |  |  |
| Clc1ccc(Cl)c(-c2nc(N3CCCCC3)c3nc[nH]c3n2)c1 | 1.4% | 200 nM | > 80% |  | 12.1% | 21% |  |  |  |  |
| Cn1cnc2c(N3CCCCC3)nc(-c3cccc(Cl)c3)nc21 | 22.4% |  | 6.1% |  | 24.2% | 17% |  |  |  |  |
| Cn1cnc2c(N3CCCCC3)nc(-c3cccc(O)c3)nc21 | 78.5% |  | 49.1% |  | 29.3% | 54.8% |  |  |  |  |
| CN1CCN(c2nc(-c3ccc(Cl)cc3)nc3[nH]cnc23)CC1 | > 80% | 39.8 nM | > 80% | 398 nM | 6.2% | 15.9% |  |  |  |  |
| CN1CCN(c2nc(-c3cccc(Cl)c3)nc3c2ncn3C)CC1 | 45.7% |  | 38.3% |  | 19.2% | 21% |  |  |  |  |
| Clc1cccc(-c2nc(N3CCCCC3)c3nc[nH]c3n2)c1 | > 80% | 39.8 nM | > 80% | 50.1 nM | > 80% | 43.5% |  |  | 1000 nM |  |
| CN1CCN(c2nc(-c3cccc(Cl)c3)nc3[nH]cnc23)CC1 | > 80% | 100 nM | > 80% | 79.4 nM | 29.9% | 52.7% |  |  |  |  |
| CN1CCN(c2nc(-c3ccc(Cl)c(C(F)(F)F)c3)nc3[nH]cnc23)CC1 | 52.4% | 794 nM | > 80% |  | 25.1% | 32% |  |  |  |  |
| CN1CCN(c2nc(-c3ccc(Cl)c(Cl)c3)nc3c2ncn3C)CC1 | 65.2% |  | 35.3% |  | 28.3% | 25% |  |  |  |  |
| Clc1ccc(-c2nc(N3CCCCC3)c3nc[nH]c3n2)cc1Cl | 24.1% | 79.4 nM | > 80% |  | 0.7% | 7% |  |  |  |  |
| Cn1cnc2c(N3CCCCC3)nc(-c3ccccc3O)nc21 | 50.5% |  | 20% |  | 30.2% | 74.8% |  |  |  |  |
| Oc1cccc(-c2nc(N3CCCCC3)c3nc[nH]c3n2)c1 | > 80% | 63.1 nM | > 80% | 10 nM | > 80% | > 80% |  | 316 nM | 158 nM | 7.9 |
| CN1CCN(c2ncnc3[nH]cnc23)CC1 | 9.2% |  | 26.9% |  | 14% | 19.1% |  |  |  |  |

Other lines, results leading:

| inhibition [1] | Ki [2] | inhibition [3] | Ki [4] | inhibition [5] | inhibition [6] | pKb [7] | Ki [8] | Ki [9] | pKb [10] | SMILES |
| --- | --- | --- | --- | --- | --- | --- | --- | --- | --- | --- |
| 17.2% |  | 33.7% |  | 26% | 24.1% |  |  |  |  | Cn1cnc2c(N3CCCCC3)nc(-c3cccc(O)c3O)nc21 |
| > 80% | 7.94 nM | > 80% | 126 nM | 1.4% | > 80% | 8.2 | 3160 nM |  |  | Clc1ccc(-c2nc(N3CCCCC3)c3nc[nH]c3n2)cc1 |
| > 80% | 501 nM | > 80% | 158 nM | 27% | 1% |  |  |  |  | CN1CCN(c2nc(-c3cccc(O)c3)nc3[nH]cnc23)CC1 |
| > 80% |  | 48% | 398 nM | 53% | 37% |  |  |  |  | CN1CCN(c2nc(-c3ccc(O)cc3)nc3[nH]cnc23)CC1 |
| > 80% |  | 15.3% | 631 nM | 36% | 59.6% |  |  |  |  | CN1CCN(c2nc(-c3ccccc3O)nc3c2ncn3C)CC1 |
| 27.1% |  | 63.8% |  | 47.8% | 4.2% |  |  |  |  | CN1CCN(c2nc(-c3cccc(O)c3)nc3c2ncn3C)CC1 |
| > 80% | 39.8 nM | > 80% | 631 nM | 24.1% | 12% |  |  |  |  | CN1CCN(c2nc(-c3ccc(Cl)c(Cl)c3)nc3[nH]cnc23)CC1 |
| 13.2% |  | 5.4% |  | 31% | 2.4% |  |  |  |  | Cn1cnc2c(N3CCCCC3)nc(-c3cc(Cl)ccc3Cl)nc21 |
| 35.2% |  | 2.1% |  | 32.7% | 36.4% |  |  |  |  | Cn1cnc2c(N3CCCCC3)nc(-c3ccccc3Cl)nc21 |
| > 80% | 39.8 nM | > 80% | 10 nM | > 80% | > 80% |  | 100 nM | 79.4 nM |  | Oc1ccc(-c2nc(N3CCCCC3)c3nc[nH]c3n2)cc1 |
